Measurements as given in ChEMBL document CHEMBL1153445, “Alkenyl substituted bicyclic nucleoside analogues retain nanomolar potency against Varicella Zoster Virus” (Bioorg Med Chem, 2009).

What was measured:
[1] = Cytotoxicity against human HEL cells; type: cell-based; conditions: for MCC: read-out: MIC
Human alphaherpesvirus 3 [2] = test: Antiviral activity against Varicella Zoster virus Oka infected in HEL cells assessed as reduction in viral plaque formation after 5 days; type: functional, organism-based; conditions: Human alphaherpesvirus 3, Oka, 120 h
Outline: (§1)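 Confluent HEL cell monolayers infected with 20 PFU VZV per well; after 1–2 h adsorption, residual virus removed and cells incubated in MEM with 2% inactivated FCS, 1% L-glutamine, 0.3% sodium bicarbonate plus graded compound concentrations.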

[3] = Inhibition of Varicella Zoster virus thymidine kinase-mediated [3H]thymidine phosphorylation; design: species or system Human alphaherpesvirus 3
Human alphaherpesvirus 3 [4] = test: Antiviral activity against Varicella Zoster virus YS infected in HEL cells assessed as reduction in viral plaque formation after 5 days; type: functional, organism-based; conditions: Human alphaherpesvirus 3, YS, 120 h; outline: as §1

EC50 (Human alphaherpesvirus 3 [2]) | IC50 [3] | EC50 (Human alphaherpesvirus 3 [4]) | SMILES | MCC [1] | CC50 [1]
 |  |  | CCCCc1ccc(-c2cc3cn([C@H]4C[C@H](O)[C@@H](CO)O4)c(=O)nc3o2)cc1 | ≥ 50 µM | 
 |  |  | CCCc1ccc(-c2cc3cn([C@H]4C[C@H](O)[C@@H](CO)O4)c(=O)nc3o2)cc1 | ≥ 50 µM | 
8.4 µM | 119 µM |  | CCC/C=C/c1ccccc1-c1cc2cn([C@H]3C[C@H](O)[C@@H](CO)O3)c(=O)nc2o1 | 80 µM | 41 µM
0.0003 µM | 2.3 µM | 0.0008 µM | CCC/C=C/c1ccc(-c2cc3cn([C@H]4C[C@H](O)[C@@H](CO)O4)c(=O)nc3o2)cc1 | > 5 µM | > 200 µM
0.0006 µM | 2.4 µM | 0.007 µM | CC/C=C/c1ccc(-c2cc3cn([C@H]4C[C@H](O)[C@@H](CO)O4)c(=O)nc3o2)cc1 | ≥ 5 µM | > 200 µM
0.004 µM | 1.9 µM | 0.004 µM | C/C=C/c1ccc(-c2cc3cn([C@H]4C[C@H](O)[C@@H](CO)O4)c(=O)nc3o2)cc1 | ≥ 50 µM | > 200 µM
33 µM | 3.8 µM |  | CC/C=C/c1ccccc1-c1cc2cn([C@H]3C[C@H](O)[C@@H](CO)O3)c(=O)nc2o1 | 400 µM | 102 µM
13 µM | 2.6 µM | 58 µM | C/C=C/c1cccc(-c2cc3cn([C@H]4C[C@H](O)[C@@H](CO)O4)c(=O)nc3o2)c1 | > 200 µM | > 200 µM
1.1 µM | 397 µM | 1.3 µM | CCC/C=C/c1cccc(-c2cc3cn([C@H]4C[C@H](O)[C@@H](CO)O4)c(=O)nc3o2)c1 | ≥ 200 µM | > 200 µM
1.9 µM | 23 µM | 2.3 µM | CC/C=C/c1cccc(-c2cc3cn([C@H]4C[C@H](O)[C@@H](CO)O4)c(=O)nc3o2)c1 | ≥ 20 µM | 68 µM
12 µM | 0.31 µM |  | C/C=C/c1ccccc1-c1cc2cn([C@H]3C[C@H](O)[C@@H](CO)O3)c(=O)nc2o1 | 400 µM | 103 µM
 |  |  | CCCCCc1ccc(-c2cc3cn([C@H]4C[C@H](O)[C@@H](CO)O4)c(=O)nc3o2)cc1 [CF1743] | ≥ 50 µM | 
